Laboratory results reported in paper PMC3068019 (EMBO Molecular Medicine, 2010).

Assays:
Q111 cells = test: 3-NP toxicity, LIVE/DEAD viability assay, Q111 cells; assay type: cell-based, mouse
[1] = tested on: PGC-1α mRNA, Q111 striatal cells; test: PGC-1α mRNA by quantitative RT-PCR, Q111 cells; assay type: cell-based, mouse
Summary of the method: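 Total RNA (2 µg) from Q7/Q111 striatal cells, run either by TaqMan one-step RNA-to-Ct or by Superscript III reverse transcription followed by TaqMan gene expression assays on real-time PCR. Quantified by the delta-delta CT method, normalised to 18S […].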

Caspase = settings: ref Bailey & Johnson, 2006; Jeitner et al, 2005; cited from earlier work
glutathione = settings: ref Mao et al, 2006; cited from earlier work
HD model mice = settings: ref Karpuj et al, 2002; Fox et al, 2004; cited from earlier work
DNAJB10 = settings: ref Karpuj et al, 2002; cited from earlier work
BDNF = settings: ref Borrell-Pages et al, 2006; cited from earlier work
[2] = tested on: DNAJ (HSJ1b), striatal neurons; settings: ref Borrell-Pages et al, 2006, cited from earlier work
Caenorhabditis elegans = settings: ref Borrell-Pages et al, 2006; cited from earlier work
PGC-1α = settings: ref Milnerwood et al, 2010; Okamoto et al, 2009; cited from earlier work

## O=C(O)CC[N+](=O)[O-] [3-NP, 3-nitropropionic acid]
Q111 cells; 3-NP 10 mM for 48 h
  toxicity of 3-NP, Q111 compared with Q7 cells: more toxic to Q111 cells than to Q7 cells

## CCCC(=O)O [NaBu, Sodium butyrate]
[1]
  effect on PGC-1α mRNA levels: increased the mRNA levels of PGC-1α

## CC(/C=C/C(=O)NO)=C\[C@@H](C)C(=O)c1ccc(N(C)C)cc1 [TSA, Trichostatin A]
[1]
  effect on PGC-1α mRNA levels: increased the mRNA levels of PGC-1α

## NCCSSCCN [cystamine]
Caspase
  caspase inhibition: caspase inhibition
glutathione
  glutathione levels: increases levels of the versatile antioxidant glutathione
Q111 cells; not shown, cell line not stated
  protection against 3-NP toxicity: protect against 3-NP toxicity
HD model mice
  neuroprotection in HD models: neuroprotective
DNAJB10
  DNAJB10 in treated mice: increased

## NCCS [cysteamine]
BDNF
  trafficking of BDNF: enhanced
[2]
  DNAJB10 levels: normalize DNAJB10 levels
[2]; striatal neurons in vitro
  DNAJ (HSJ1b) transcription and protein levels: increased
Caenorhabditis elegans
  protection of worms from toxic effects of mhtt: protected worms

## CC12CC3CC(C)(C1)CC(N)(C3)C2 [memantine]
PGC-1α
  transcriptional dysregulation of PGC-1α induced by extrasynaptic glutamate: appears to prevent transcriptional dysregulation of PGC-1α
